According to ChEMBL document CHEMBL5576157, “"Seasoning" antimalarial drugs' action: chloroquine bile salts as novel triple-stage antiplasmodial hits” (RSC Med Chem, 2024):
Blank lines part the entries; values can stand above or below the compound they belong to. Active and inactive are the calls of the source. The rule behind the calls is not given here.

Tests used:
Plasmodium falciparum [1] = assay: Antimalarial activity against stage III gametocytes of Plasmodium falciparum 3D7 expressing GFP infected erythrocytes assessed inhibition of gametocyte level at 10 uM after 72 hrs followed by compound washout and measured after 24 hrs by Giemsa-staining based microscopic analysis relative to control; format: functional; conditions: 3D7, Erythrocyte
How it was run: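 P. falciparum 3D7HT-GFP was sorbitol-synchronized, and schizonts were Percoll-purified and cultured at 3% hematocrit until stage III gametocytes appeared. Microcultures of 1 mL (1-2% gametocytemia, 2.5% hematocrit) got 10 µM compound or DMSO (<0.3%) for 72 h, then compound-free medium for 24 h. Stage IV/V gametocytes were counted per 3000 RBC on Giemsa smears, in duplicate by two microscopists. Inhibition = 100 − (treated/drug-free control ×100).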

Erythrocyte = assay: Hemolytic activity in RBC (unknown origin) assessed as hemolysis at 10 uM incubated for 1 hr by microplate reader assay; format: toxicity, cell-based; conditions: human
How it was run: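 Human blood had plasma removed by spinning. RBC were washed three times in 0.01 M PBS pH 7.4 and set to 6% hematocrit. They were mixed with an equal volume of compound at 20 µM in PBS with 1.3% DMSO and kept 1 h at 37 °C, then spun. Supernatant A450 was read. Hemolysis % was scaled between PBS/0.65% DMSO (negative) and 1% Triton X-100 (positive).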

Plasmodium berghei = assay: Antimalarial activity against Plasmodium berghei sporozoites expressing firefly luciferase infected in human Huh-7 cells assessed reduction in parasite growth at 10 uM preincubated for 1 hr followed by infection and measured after 48 hrs by luminescence analysis; format: functional, organism-based; conditions: time 49.0 hrs
How it was run: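 Huh-7 hepatoma cells were grown in RPMI with 10% FCS, non-essential amino acids, glutamine, penicillin/streptomycin and 10 mM HEPES pH 7, at 37 °C and 5% CO2. Cells were seeded at 1.2×10⁴/well the day before. Compound medium was added ~1 h before infection with firefly luciferase P. berghei sporozoites freshly dissected from mosquito salivary glands, then spun at 1700 g for 5 min. Parasite load was read at 48 h by lysate luminescence after luciferin addition.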

[2] = Stability of compound assessed as degradation temperature at 25 to 500 degreeC under N2 gas by thermogravimetric analysis; format: physicochemical
How it was run: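 Thermogravimetric analysis heated samples from 25 to 500 °C at 5 °C/min under N2 flowing at 50 mL·min⁻¹.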

Plasmodium falciparum [3] = assay: Antimalarial activity against blood stage chloroquine-sensitive Plasmodium falciparum 3D7 expressing GFP infected in erythrocytes assessed as reduction in parasitemia incubated for 72 hrs by flow cytometry analysis; format: functional, organism-based; conditions: 3D7, Erythrocyte
How it was run: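 Growth was read by flow cytometry on the GFP channel (488 nm excitation), counting 20,000–40,000 RBC per well. IC50 values were fitted from the curves and reported as the mean of at least three experiments, each in duplicate.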

Huh-7 = assay: Cytotoxicity against human Huh-7 cells assessed as reduction in cell viability at 10 uM by AlamarBlue assay; format: toxicity, cell-based; conditions: huh-7, 10 µM
How it was run: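 Huh-7 hepatoma cells were cultured in RPMI with 10% FCS, non-essential amino acids, glutamine, penicillin/streptomycin and 10 mM HEPES pH 7, at 37 °C and 5% CO2, within the liver-stage infection setup. Viability was read by AlamarBlue following the manufacturer's protocol.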

Plasmodium falciparum [4] = assay: Antimalarial activity against blood stage chloroquine-resistant Plasmodium falciparum Dd2 infected in erythrocytes assessed as reduction in parasitemia incubated for 72 hrs by flow cytometry analysis; format: functional, organism-based; conditions: Dd2, Erythrocyte
Plasmodium falciparum [5] = assay: Antimalarial activity against blood stage chloroquine-sensitive Plasmodium falciparum 3D7 expressing GFP infected in erythrocytes assessed as inhibition of parasite growth at 10 uM incubated for 72 hrs by flow cytometry analysis relative to control; format: functional; conditions: 3D7, Erythrocyte
How it was run: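 Unsynchronized P. falciparum 3D7-GFP culture (0,6% hematocrit, 0,5% parasitaemia) was exposed to 10 µM compound for 72 h at 37 °C and 5% CO2. Growth was read by flow cytometry of GFP (Fl-1, 488 nm excitation), counting 20,000–40,000 erythrocytes per well.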

SMILES: C[C@H](CCC(=O)NCCCCNc1ccnc2cc(Cl)ccc12)[C@H]1CC[C@H]2[C@@H]3[C@H](O)C[C@@H]4C[C@H](O)CC[C@]4(C)[C@H]3C[C@H](O)[C@]12C
- inhibition at 10 µM (Plasmodium falciparum [1]): 91%
- Activity (Erythrocyte): Non-Toxic
- Activity (Plasmodium berghei): Active
- T [2]: 250 °C
- IC50 (Plasmodium falciparum [3]): 108 nM
- Activity (Huh-7): Non-Toxic
- IC50 (Plasmodium falciparum [4]): 562 nM

- T [2]: 360 °C
SMILES: C[C@H](CCC(=O)O)[C@H]1CC[C@H]2[C@@H]3[C@H](O)C[C@@H]4C[C@H](O)CC[C@]4(C)[C@H]3C[C@H](O)[C@]12C [CHOLIC ACID]
- inhibition at 10 µM (Plasmodium falciparum [1]): 39%
- Activity (Erythrocyte): Non-Toxic

SMILES: CCN(CC)CCCC(C)Nc1ccnc2cc(Cl)ccc12.O=P(O)(O)O.O=P(O)(O)O (centres undefined) [CHLOROQUINE PHOSPHATE]
- inhibition at 10 µM (Plasmodium falciparum [1]): 72%
- Activity (Erythrocyte): Non-Toxic
- inhibition at 10 µM (Plasmodium falciparum [5]): 98%

- T [2]: 361 °C
SMILES: CCN(CC)CCCC(C)Nc1ccnc2cc(Cl)ccc12.C[C@H](CCC(=O)NCC(=O)O)[C@H]1CC[C@H]2[C@@H]3[C@H](O)C[C@@H]4C[C@H](O)CC[C@]4(C)[C@H]3C[C@H](O)[C@]12C
- inhibition at 10 µM (Plasmodium falciparum [1]): 86%
- Activity (Erythrocyte): Non-Toxic
- Activity (Huh-7): Non-Toxic
- inhibition at 10 µM (Plasmodium falciparum [5]): 97%

SMILES: COc1cc(NC(C)CCCN)c2ncccc2c1.C[C@H](CCC(=O)O)[C@H]1CC[C@H]2[C@@H]3CC[C@@H]4C[C@H](O)CC[C@]4(C)[C@H]3C[C@H](O)[C@]12C
- inhibition at 10 µM (Plasmodium falciparum [1]): 86%
- Activity (Erythrocyte): Non-Toxic
- T [2]: 348 °C
- IC50 (Plasmodium falciparum [3]): 600 nM
- Activity (Huh-7): Non-Toxic
- inhibition at 10 µM (Plasmodium falciparum [5]): 82%

- T [2]: 242 °C
SMILES: CCN(CC)CCCC(C)Nc1ccnc2cc(Cl)ccc12.C[C@H](CCC(=O)O)[C@H]1CC[C@H]2[C@@H]3CC[C@@H]4C[C@H](O)CC[C@]4(C)[C@H]3C[C@H](O)[C@]12C
- inhibition at 10 µM (Plasmodium falciparum [1]): 86%
- Activity (Erythrocyte): Non-Toxic
- Activity (Huh-7): Non-Toxic
- inhibition at 10 µM (Plasmodium falciparum [5]): 97%

- T [2]: 255 °C
SMILES: CCN(CC)CCCC(C)Nc1ccnc2cc(Cl)ccc12.C[C@H](CCC(=O)O)[C@H]1CC[C@H]2[C@@H]3[C@H](O)C[C@@H]4C[C@H](O)CC[C@]4(C)[C@H]3CC[C@]12C
- inhibition at 10 µM (Plasmodium falciparum [1]): 87%
- Activity (Erythrocyte): Non-Toxic
- Activity (Huh-7): Non-Toxic
- inhibition at 10 µM (Plasmodium falciparum [5]): 97%

SMILES: CCN(CC)CCCC(C)Nc1ccnc2cc(Cl)ccc12.C[C@H](CCC(=O)O)[C@H]1CC[C@H]2[C@@H]3CC[C@@H]4C[C@H](O)CC[C@]4(C)[C@H]3CC[C@]12C [listing 1 of 2 here]
- Activity (Plasmodium berghei): Active

- T [2]: 253 °C
SMILES: CCN(CC)CCCC(C)Nc1ccnc2cc(Cl)ccc12.C[C@H](CCC(=O)O)[C@H]1CC[C@H]2[C@@H]3[C@H](O)C[C@@H]4C[C@H](O)CC[C@]4(C)[C@H]3C[C@H](O)[C@]12C
- inhibition at 10 µM (Plasmodium falciparum [1]): 88%
- Activity (Erythrocyte): Non-Toxic
- Activity (Huh-7): Non-Toxic
- inhibition at 10 µM (Plasmodium falciparum [5]): 97%

SMILES: COc1cc(NC(C)CCCN)c2ncccc2c1.C[C@H](CCC(=O)NCC(=O)O)[C@H]1CC[C@H]2[C@@H]3[C@H](O)C[C@@H]4C[C@H](O)CC[C@]4(C)[C@H]3C[C@H](O)[C@]12C
- inhibition at 10 µM (Plasmodium falciparum [1]): 81%
- Activity (Erythrocyte): Non-Toxic
- T [2]: 255 °C
- IC50 (Plasmodium falciparum [3]): 384 nM
- Activity (Huh-7): Non-Toxic
- inhibition at 10 µM (Plasmodium falciparum [5]): 82%

SMILES: COc1cc(NC(C)CCCN)c2ncccc2c1.C[C@H](CCC(=O)O)[C@H]1CC[C@H]2[C@@H]3CC[C@@H]4C[C@H](O)CC[C@]4(C)[C@H]3CC[C@]12C [listing 1 of 2 here]
- Activity (Plasmodium berghei): Active

SMILES: CCN(CC)CCCC(C)Nc1ccnc2cc(Cl)ccc12.C[C@H](CCC(=O)O)[C@H]1CC[C@H]2[C@@H]3CC[C@@H]4C[C@H](O)CC[C@]4(C)[C@H]3CC[C@]12C [listing 2 of 2 here]
- inhibition at 10 µM (Plasmodium falciparum [1]): 90%
- Activity (Erythrocyte): Non-Toxic
- T [2]: 367 °C
- Activity (Huh-7): Non-Toxic
- inhibition at 10 µM (Plasmodium falciparum [5]): 97%

- T [2]: 357 °C
SMILES: C[C@H](CCC(=O)O)[C@H]1CC[C@H]2[C@@H]3CC[C@@H]4C[C@H](O)CC[C@]4(C)[C@H]3C[C@H](O)[C@]12C [DEOXYCHOLIC ACID]
- inhibition at 10 µM (Plasmodium falciparum [1]): 42%
- Activity (Erythrocyte): Non-Toxic

SMILES: COc1cc(NC(C)CCCN)c2ncccc2c1.C[C@H](CCC(=O)O)[C@H]1CC[C@H]2[C@@H]3[C@H](O)C[C@@H]4C[C@H](O)CC[C@]4(C)[C@H]3C[C@H](O)[C@]12C
- inhibition at 10 µM (Plasmodium falciparum [1]): 91%
- Activity (Erythrocyte): Non-Toxic
- T [2]: 359 °C
- IC50 (Plasmodium falciparum [3]): 589 nM
- Activity (Huh-7): Non-Toxic
- inhibition at 10 µM (Plasmodium falciparum [5]): 82%

- T [2]: 328 °C
SMILES: C[C@H](CCC(=O)NCC(=O)O)[C@H]1CC[C@H]2[C@@H]3[C@H](O)C[C@@H]4C[C@H](O)CC[C@]4(C)[C@H]3C[C@H](O)[C@]12C [GLYCOCHOLIC ACID]
- inhibition at 10 µM (Plasmodium falciparum [1]): 41%
- Activity (Erythrocyte): Non-Toxic

SMILES: COc1cc(NC(C)CCCN)c2ncccc2c1.C[C@H](CCC(=O)O)[C@H]1CC[C@H]2[C@@H]3CC[C@@H]4C[C@H](O)CC[C@]4(C)[C@H]3CC[C@]12C [listing 2 of 2 here]
- inhibition at 10 µM (Plasmodium falciparum [1]): 83%
- Activity (Erythrocyte): Non-Toxic
- T [2]: 253 °C
- IC50 (Plasmodium falciparum [3]): 424 nM
- Activity (Huh-7): Non-Toxic
- inhibition at 10 µM (Plasmodium falciparum [5]): 82%

SMILES: COc1cc(NC(C)CCCN)c2ncccc2c1.C[C@H](CCC(=O)O)[C@H]1CC[C@H]2[C@@H]3[C@H](O)C[C@@H]4C[C@H](O)CC[C@]4(C)[C@H]3CC[C@]12C
- inhibition at 10 µM (Plasmodium falciparum [1]): 80%
- Activity (Erythrocyte): Non-Toxic
- T [2]: 366 °C
- IC50 (Plasmodium falciparum [3]): 380 nM
- Activity (Huh-7): Non-Toxic
- inhibition at 10 µM (Plasmodium falciparum [5]): 82%

SMILES: C[C@H](CCC(=O)O)[C@H]1CC[C@H]2[C@@H]3CC[C@@H]4C[C@H](O)CC[C@]4(C)[C@H]3CC[C@]12C [LITHOCHOLIC ACID]
- inhibition at 10 µM (Plasmodium falciparum [1]): 65%
- Activity (Erythrocyte): Non-Toxic
- T [2]: 355 °C

SMILES: COc1cc(NC(C)CCCN)c2ncccc2c1.O=P(O)(O)O.O=P(O)(O)O (centres undefined) [PRIMAQUINE PHOSPHATE]
- inhibition at 10 µM (Plasmodium falciparum [1]): 93%
- Activity (Erythrocyte): Non-Toxic
- IC50 (Plasmodium falciparum [3]): 415 nM
- IC50 (Plasmodium falciparum [4]): 464 nM
- inhibition at 10 µM (Plasmodium falciparum [5]): 83%
